What was measured:
[1] = target: T1, Androgen receptor (Mus musculus) (UniProt P19091); assay: Relative effect on seminal vesicle weight in adult and castrated mice at 10 ug dose; type: functional, tissue-based
T1 sequence (whole entry): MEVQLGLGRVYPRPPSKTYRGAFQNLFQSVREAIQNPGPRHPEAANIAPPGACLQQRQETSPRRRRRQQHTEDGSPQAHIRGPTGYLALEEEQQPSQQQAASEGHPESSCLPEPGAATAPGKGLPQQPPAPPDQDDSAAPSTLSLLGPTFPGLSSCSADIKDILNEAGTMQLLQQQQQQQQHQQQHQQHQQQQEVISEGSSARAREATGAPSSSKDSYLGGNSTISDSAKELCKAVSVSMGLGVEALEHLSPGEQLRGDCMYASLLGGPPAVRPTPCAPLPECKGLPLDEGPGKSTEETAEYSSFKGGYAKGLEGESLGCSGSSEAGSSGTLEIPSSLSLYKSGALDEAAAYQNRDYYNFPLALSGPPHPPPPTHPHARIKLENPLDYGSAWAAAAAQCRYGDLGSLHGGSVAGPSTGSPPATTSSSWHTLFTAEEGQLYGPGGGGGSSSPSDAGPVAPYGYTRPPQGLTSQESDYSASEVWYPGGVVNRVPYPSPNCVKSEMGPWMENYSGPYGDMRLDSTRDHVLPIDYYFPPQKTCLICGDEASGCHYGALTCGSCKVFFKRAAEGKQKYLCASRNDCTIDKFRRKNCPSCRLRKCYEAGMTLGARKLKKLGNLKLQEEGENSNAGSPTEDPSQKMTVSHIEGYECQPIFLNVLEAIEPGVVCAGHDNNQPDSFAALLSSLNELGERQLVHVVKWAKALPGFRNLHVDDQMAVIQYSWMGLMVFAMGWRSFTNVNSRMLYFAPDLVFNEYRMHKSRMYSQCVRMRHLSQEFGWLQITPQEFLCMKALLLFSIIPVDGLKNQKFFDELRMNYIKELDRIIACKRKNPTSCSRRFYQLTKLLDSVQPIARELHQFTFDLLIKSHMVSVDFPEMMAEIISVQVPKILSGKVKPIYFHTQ
Procedure, shortened: (§1)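 Adult male mice, 23–25 g, six per group, were used intact or castrated via the scrotal route under ether 5 days before the test. Castrates received 0.3 mg testosterone propionate daily. Compounds were injected daily in olive oil for nine days. Seminal vesicles were taken 24 h later, fixed in Bouin solution, dried overnight at 100 °C and weighed. Result is organ mg/body g ×100; % inhibition = [1 − treated/control] × 100.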

MDA-MB-231 [2] = assay: Cytostatic effect on hormone-independent MDA-MB 231 human breast cancer cell proliferation at 1x10E-6M; type: functional
Procedure, shortened: (§2)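 Cells were plated at about 2 × 10⁴ per well in six-well dishes. MCF-7 cells were grown in modified improved MEM with 5% NCS, switched to charcoal-treated NCS two weeks before the test, and exposed for 5 days with a re-dose on day 4. MDA-MB 231 cells were grown in McCoy 5a with 10% NCS and exposed for 2 days. Compounds were given 1 day after plating in 0.1% DMSO, with DMSO-matched controls. Read-out was cell number as % T/C, mean of three experiments with six dishes.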

[3] = target: T2, Estrogen receptor (Mus musculus) (UniProt O08537+P19785); assay: Estrogenic activity in uterotrophic assay in immature mice at 2 ug subcutaneous dose; type: functional
Procedure, shortened: (§3)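 Immature female NMRI mice, 20 days old, in groups of 6-10, were dosed sc once daily for three consecutive days. Compounds were given in PEG/0.9% saline 1:1; vehicle controls were included. Animals were killed 24 h after the last dose. Uteri were fixed in Bouin solution and the effect was taken as uterine dry weight (mg)/body weight (g) ×100, given as mean ± SD.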

[4] = target: T2, Estrogen receptor (Mus musculus); assay: Inhibition of 0.4 ug estrone-stimulated uterine growth in mice at 50.0 ug subcutaneous dose; p<0.01; type: functional
Procedure, shortened: (§4)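 Immature 20-day-old female NMRI mice received sc injections on three consecutive days. Each injection held 0.4 µg estrone plus the compound in PEG/saline 1:1. […] Significance was tested by Mann-Whitney U test.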

MCF7 [5] = assay: Effect on hormone-dependent MCF-7 human breast cancer cell proliferation at 1x10E-6M; type: functional; procedure, shortened: as §2
MDA-MB-231 [6] = assay: Effect on [3H]-thymidine incorporation into MDA-MB 231 human breast cancer cells at 1x10E-6M; type: functional
Procedure, shortened: (§5)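 Cells were seeded at ~2 × 10⁴ per well, treated from the next day in 0.1% DMSO, with DMSO controls. MCF-7 cells were held in charcoal-stripped NCS for 2 weeks, treated for 5 days and re-dosed on day 4. MDA-MB 231 cells were grown in McCoy 5a/10% NCS and treated for 2 days. At the end, 1 µCi [³H]thymidine per well was added for 2 h. Result is % T/C, mean of three experiments × six dishes.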

MDA-MB-231 [7] = assay: Effect on [3H]thymidine incorporation into MDA-MB 231 human breast cancer cells at 1x10E-5 M; type: functional; procedure, shortened: as §5
[8] = target: T2, Estrogen receptor (Mus musculus); assay: Inhibition of 0.4 ug estrone-stimulated uterine growth in mice at 10.0 ug subcutaneous dose; type: functional; procedure, shortened: as §4
[9] = target: T3, Androgen Receptor (Bos taurus) (UniProt Q5EM59); assay: Relative binding affinity(RBA) for 50% displacement of [3H]mibolerone from Androgen receptor compared to testorone
T3 sequence (whole entry): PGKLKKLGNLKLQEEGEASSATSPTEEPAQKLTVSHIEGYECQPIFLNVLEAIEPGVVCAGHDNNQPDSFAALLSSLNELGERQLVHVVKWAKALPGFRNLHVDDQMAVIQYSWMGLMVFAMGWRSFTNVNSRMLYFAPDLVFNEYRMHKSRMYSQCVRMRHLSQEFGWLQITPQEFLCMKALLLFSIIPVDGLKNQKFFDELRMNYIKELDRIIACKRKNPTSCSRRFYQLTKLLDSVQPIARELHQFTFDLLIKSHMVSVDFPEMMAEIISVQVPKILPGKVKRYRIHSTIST
Procedure, shortened: (§6)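 Receptor source was calf uterine cytosol (105000g supernatant, 3 mg/mL protein in assay). Buffers were Tris/EDTA pH 7.4, with NaN₃ for ER, molybdate/glycerol for AR, and sucrose for PR. Tracers were 1 nM [³H]estradiol, [³H]mibolerone or [³H]Org 2058. Incubation was at 0–4 °C for 16 h (ER) or 2 h (AR, PR), with 4–6 competitor concentrations. Nonspecific binding used 2 µM of the unlabeled hormone. Separation was by dextran-coated charcoal. RBA is the ratio of IC50 values for hormone and compound ×100, mean of two triplicate experiments.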

[10] = target: T1, Androgen receptor (Mus musculus); assay: Relative effect on seminal vesicle weight in adult and castrated mice at 1000 ug dose; type: functional, tissue-based; procedure, shortened: as §1
MDA-MB-231 [11] = assay: Cytostatic effect on hormone-independent MDA-MB 231 human breast cancer cell proliferation at5x10E-6M; type: functional; procedure, shortened: as §2
[12] = target: Estrogen receptor (Bos taurus) (UniProt Q9XSB5+P49884); assay: Relative binding affinity(RBA) for 50% displacement of [3H]-estradiol from Estrogen receptor compared to 17-beta-estradiol; type: protein assay; procedure, shortened: as §6
MCF7 [13] = assay: Effect on hormone-dependent MCF-7 human breast cancer cell proliferation at 1x10E-7M; type: functional; procedure, shortened: as §2
[14] = target: T1, Androgen receptor (Mus musculus); assay: Relative effect on seminal vesicle weight in adult and castrated mice supplemented with 0.3 mg TP at 1000 ug dose; type: functional, tissue-based; procedure, shortened: as §1
[15] = target: T2, Estrogen receptor (Mus musculus); assay: Estrogenic activity in uterotrophic assay in immature mice at 50.0 ug subcutaneous dose; type: functional; procedure, shortened: as §3
[16] = target: T2, Estrogen receptor (Mus musculus); assay: Estrogenic activity in uterotrophic assay in immature mice at 125 ug subcutaneous dose; type: functional; procedure, shortened: as §3

T2 sequence (O08537 whole entry, looked up): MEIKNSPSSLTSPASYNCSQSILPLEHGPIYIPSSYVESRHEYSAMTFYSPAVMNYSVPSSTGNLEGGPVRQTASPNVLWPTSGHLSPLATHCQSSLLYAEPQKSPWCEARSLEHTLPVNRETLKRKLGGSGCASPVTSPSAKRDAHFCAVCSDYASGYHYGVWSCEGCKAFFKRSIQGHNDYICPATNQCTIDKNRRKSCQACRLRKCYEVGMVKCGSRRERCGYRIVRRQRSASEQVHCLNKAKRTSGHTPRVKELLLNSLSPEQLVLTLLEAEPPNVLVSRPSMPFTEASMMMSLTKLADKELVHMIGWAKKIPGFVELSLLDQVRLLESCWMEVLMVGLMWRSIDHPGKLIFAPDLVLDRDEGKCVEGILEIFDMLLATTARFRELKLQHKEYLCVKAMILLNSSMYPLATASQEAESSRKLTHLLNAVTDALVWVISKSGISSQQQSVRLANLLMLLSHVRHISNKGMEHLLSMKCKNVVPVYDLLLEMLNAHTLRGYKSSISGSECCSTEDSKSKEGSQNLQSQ
T2 sequence (P19785 whole entry, looked up): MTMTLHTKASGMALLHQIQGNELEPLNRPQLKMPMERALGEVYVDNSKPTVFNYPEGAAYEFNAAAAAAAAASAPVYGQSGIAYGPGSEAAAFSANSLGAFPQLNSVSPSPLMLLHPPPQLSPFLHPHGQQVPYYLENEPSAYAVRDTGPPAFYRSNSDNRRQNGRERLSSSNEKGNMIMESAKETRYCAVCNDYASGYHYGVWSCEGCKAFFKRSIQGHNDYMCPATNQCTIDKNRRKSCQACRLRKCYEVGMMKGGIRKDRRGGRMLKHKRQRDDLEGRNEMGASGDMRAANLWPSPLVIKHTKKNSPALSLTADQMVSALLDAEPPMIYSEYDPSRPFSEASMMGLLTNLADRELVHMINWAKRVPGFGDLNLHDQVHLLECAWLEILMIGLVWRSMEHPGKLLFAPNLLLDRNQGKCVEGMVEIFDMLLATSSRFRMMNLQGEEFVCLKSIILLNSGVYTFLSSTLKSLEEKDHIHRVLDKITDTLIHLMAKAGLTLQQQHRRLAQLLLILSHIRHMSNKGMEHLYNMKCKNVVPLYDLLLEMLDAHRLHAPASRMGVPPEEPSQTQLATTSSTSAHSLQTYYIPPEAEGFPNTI

Relative seminal vesicle weight [1]: 132
Effect [3]: 18.5
inhibition [4]: 25.9%
inhibition [8]: 12.2%
RBA [9]: 0.23
Relative seminal vesicle weight [10]: 38.3
RBA [12]: 17
Relative seminal vesicle weight [14]: 187
Effect [15]: 45.7
Effect [16]: 39.5
SMILES: CCC1Cc2cc(OC(C)=O)ccc2-c2cc3cc(OC(C)=O)ccc3n21 (stereo unspecified)
T/C (MDA-MB-231 [2]): 74%
T/C (MCF7 [5]): 45%
T/C (MDA-MB-231 [6]): 45%
T/C (MDA-MB-231 [7]): 4%
T/C (MDA-MB-231 [11]): 4%
T/C (MCF7 [13]): 80%
